The entries come from a sample that favours hits as a whole.
Hep lipid drop – modulators of hepatic lipid droplet formation | inhibition, % at 6.5 µM | AML12 mouse hepatocytes, oleate lipid droplets, BODIPY imaging | AID 1656 | 240,000 tested, 0.4% active;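 active = lipid droplet intensity inhibited by at least 50%, with more than 500 cells counted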
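Assay system: AML12 mouse liver cells | Compound: 6.5 µM single-point dosing | Schedule: Overnight exposure | Technique: Fluorescence imaging, 20x objective, two fields per well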
T cruzi inh – T. cruzi replication inhibition; inhibition, % (no concentration beside the values); 300,000 tested, 1.4% active; T. cruzi beta-gal in NIH3T3, luminescence, 90 h;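 active = mean inhibition across valid replicates above about 55%, limit read from the data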;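 note: signal also drops with host cell toxicity which is not excluded here; 0% = plate median of DMSO wells and 100% = zero luminescence signal; higher percent means less beta-gal luminescence so fewer parasites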
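compound dosing = single 50 nL compound addition per well in DMSO | material = NIH/3T3 host cells with β-galactosidase reporter T. cruzi | input = 5,000 host fibroblasts per well | timing = ≥90 h infection period, 3 h prior cell attachment | read-out basis = percent inhibition of parasite-derived β-gal signal | detection = GalScreen β-gal luminescence, detergent lysis, 60 min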
Lmaj promast – reduces viability of Leishmania major promastigotes | resazurin fluorescence viability | inhibition, % at 10 µM | 200,000 tested, 9% active | AID 1063; in the data active = inhibition above about 50%;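 note: promastigotes grown with compound for 44 hours at 28 °C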
Redox H2O2 prof – compounds producing H2O2 with reducing agent – biochemical, NIH compound library profiling, artefact control for MLSCN library redox annotation, primary screen | DTT-dependent redox cycling H2O2, phenol red/HRP absorbance; 100% = 100 µM peroxide control, 0% = buffer | activation, % at 10 µM | 200,000 tested, 0.03% active | AID 878;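 active = activation of at least 50% relative to the plate's high and low controls in the primary single-dose screen; inactive = activation below 50%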;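 note: compound incubated with DTT at 0.8 mM final as the reducing agent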
MPTP block – blocks calcium-induced mitochondrial swelling. isolated mouse mitochondria, Ca2+ swelling absorbance, 30 min. inhibition, % at 10 µM. 360,000 tested, 1.4% active;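 active = inhibition of 50% or more, scaled per plate between neutral and stimulator controls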;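 note: 0% = DMSO wells given calcium and 100% = 1 mM EGTA wells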
* marks the source's active call; other numbers are inactive results; nt = not tested or not shown.

SMILES	Hep lipid drop	T cruzi inh	Lmaj promast	Redox H2O2 prof	MPTP block
Cc1ccc(S(=O)(=O)Nc2ccc3c(c2)C(=O)N([C@H](C)CO)C[C@H](C)[C@@H](CN(C)Cc2ccccc2)O3)cc1	nt	nt	nt	nt	-1
O=C(/C=C/c1cccs1)N1CCN(c2ccc(O)cc2)CC1	-3	24	76*	-1	1
CCCCNC(=O)CSc1nc2ccc(Nc3nc(N4CCOCC4)nc(N4CCOCC4)n3)cc2s1	10	31	nt	nt	3
CCCCOc1c(Cl)cc(CNC(C)(C)CO)cc1OCC	5	42	42	1	2
COc1cc(NC(=O)c2cc(OC)c(OC)c(OC)c2)cc(-n2cnnn2)c1	10	-10	nt	nt	-1
COc1ccc(CC(=O)NNC(=S)NCC2CC2)cc1OC	nt	2	nt	nt	2
COc1ccc(OC)c(C2=Nn3c(nnc3C3CCCCC3)SC2)c1	-5	13	10	0	0
Fc1ccc(-c2ccc(/C=N\n3cnnc3)o2)cc1Cl	4	-1	95*	0	1
Cc1onc(-c2ccccc2)c1C(=O)N/N=C/c1cc2c(cc1Cl)OCO2	8	-2	100*	0	0
COc1cc(-c2nnc(COC(=O)c3c4c(nc5ccccc35)CCCC4)o2)cc(OC)c1OC	nt	nt	-4	-5	nt
CC(C)n1c(=O)[nH][nH]c1=S	16	-4	nt	nt	4
Oc1cccc(/C=N/Nc2cc(N3CCOCC3)nc(N3CCOCC3)n2)c1	-49	7	61*	0	0
COc1ccc(C2=CC(=O)CCC2)cc1	nt	-2	nt	nt	-2
COc1cccc(C=NNC(=S)NN=Cc2cccc(OC)c2OC)c1OC	nt	nt	nt	nt	-1
CON/C=N/C(=S)Nc1ncc(C(F)(F)F)cc1Cl	12	4	-3	0	0
O=C(Cc1ccsc1)Nc1ccccc1F	-14	-11	nt	nt	0
COc1ccc(C(=O)c2oc3ccccc3c2NC(C)=O)cc1	2	-8	-5	-4	1
O=C1CC(N2CCN(Cc3ccc4c(c3)OCO4)CC2)C(=O)N1CCc1ccccc1 (centres undefined)	4	17	87*	0	6
CCOC(=O)Cn1nc(-c2ccc(Cl)cc2)cc1N	1	1	55*	1	1
COc1ccccc1-c1nnc(NC(=O)c2ccc(S(=O)(=O)N(C)Cc3ccccc3)cc2)o1	11	nt	97*	1	nt
Cc1ccc2cccc(S(=O)(=O)Nc3ccc4c(c3)OCO4)c2n1	-1	-1	96*	-3	0
CCCN(CCC)CCNC(=O)c1cc2c(=O)n(C)c3ccccc3c2n1C	-12	13	29	0	0
Nc1nonc1C(=O)NCCNCc1ccccc1OCc1ccccc1F	nt	10	14	-1	4
Cc1nc2ncccn2c1-c1csc(Nc2ccc(O)cc2)n1	11	-65	10	-2	0
Cc1ccc(C)c(-c2cc(C(=O)Nc3sc(C)c(C)c3C(N)=O)c3ccccc3n2)c1	nt	29	61*	-5	2
SMILES	Hep lipid drop	T cruzi inh	Lmaj promast	Redox H2O2 prof	MPTP block
CC1=C(C(=O)Nc2cccnc2)C(c2cccnc2)n2nc(-c3cccs3)nc2N1 (centres undefined)	nt	39	84*	-3	1
CN(C)CCCNC(=O)c1ccc(Cl)c(S(=O)(=O)N(C)c2ccccc2)c1	24	65*	3	1	0
O=C(/C=C/c1cnc2ccccc2n1)NC12CC3CC(CC(C3)C1)C2	-32	-10	1	0	0
CC1=C(C(=O)Nc2ccccc2)C(c2ccc(Cl)cc2)n2c(s/c(=C/c3cccc(OCC(=O)O)c3)c2=O)=N1 (centres undefined)	15	-16	5	-1	1
O=C(CN1CCN(Cc2ccc3c(c2)OCO3)CC1)N1CCc2[nH]c3ccccc3c2C1	nt	29	82*	0	nt
Cc1cc(C)c(S(=O)(=O)N2CCN(CCN3C(=O)c4cccc5cccc(c45)C3=O)CC2)cc1[N+](=O)[O-]	-7	nt	53*	-1	nt
O=C(CSc1nnc(CNC(=O)c2ccco2)o1)Nc1ccccc1F	5	5	nt	nt	-2
c1ccc(-n2ncc3c(NCCN4CCOCC4)ncnc32)cc1	nt	-2	34	0	1
O=C(NC1CCCCC1)C(CCc1ccccc1)N1CCc2ccccc2C1 (centres undefined)	nt	nt	nt	nt	-1
Clc1ccc(Cn2c(-c3cccnc3Cl)nc3ccccc32)cc1	nt	-6	46	-4	-1

High-throughput results as filed in PubChem BioAssay.
